Measured values published in ChEMBL document CHEMBL3600347, “Syntheses and in Vitro Antiplasmodial Activity of Aminoalkylated Chalcones and Analogues” (J Nat Prod, 2015).
pIC50: −log10 of the molar value.

What was measured:
[1] = Selectivity index, ratio of IC50 for CHO cells to IC50 for chloroquinone-sensitive Plasmodium falciparum D10; type: toxicity, cell-based; conditions: hamster; for selectivity ratio: CHO cells versus Plasmodium falciparum D10, read-out: Ratio IC50; for Ratio IC50: cho
Summary of the method: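 Selectivity index computed as CHO-cell IC50 (MTT) divided by P. falciparum IC50 from the pLDH assay, for a representative subset of compounds.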

CHO = test: Cytotoxicity against CHO cells by MTT assay; type: cell-based, Cricetulus griseus
Summary of the method: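 Chinese hamster ovary cells; viability by MTT assay (modified Mosmann). Samples prepared as for antiplasmodial testing. Emetine reference in every experiment, started at 100 μg/mL and serially diluted 10-fold in complete medium to six concentrations, lowest 0.001 μg/mL. IC50 from dose–response curves.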

Plasmodium falciparum [2] = test: Antiplasmodial activity chloroquinone-sensitive Plasmodium falciparum D10 by parasite lactate dehydrogenase assay; type: functional, organism-based
Summary of the method: (§1)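 Asexual erythrocytic P. falciparum stages kept in continuous culture (modified Trager–Jensen). Growth inhibition read by parasite lactate dehydrogenase assay (modified Makler). Samples run in triplicate on one or two separate occasions. IC50 from full dose–response curves by nonlinear curve fitting. Chloroquine served as internal standard to monitor conditions.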

Plasmodium falciparum [3] = test: Antiplasmodial activity chloroquinone-resistant Plasmodium falciparum Dd2 by parasite lactate dehydrogenase assay; type: functional, organism-based
Summary of the method: (§2)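 Asexual erythrocyte-stage P. falciparum kept in continuous culture by a modified Trager–Jensen method. Growth inhibition was read by a modified Makler parasite lactate dehydrogenase assay. Samples were run in triplicate on one or two separate occasions, with chloroquine as internal standard. IC50 was taken from full dose–response curves by nonlinear curve fitting.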

Plasmodium falciparum [4] = test: Antiplasmodial activity chloroquinone-sensitive Plasmodium falciparum NF54 by parasite lactate dehydrogenase assay; type: functional, organism-based; summary of the method: as §1
Plasmodium falciparum [5] = test: Resistance index, ratio of IC50 for chloroquinone-resistant Plasmodium falciparum Dd2 to IC50 for chloroquinone-sensitive Plasmodium falciparum D10; type: functional
[6] = Selectivity index, ratio of IC50 for CHO cells to IC50 for chloroquinone-sensitive Plasmodium falciparum D10; conditions: hamster, CHO cells versus Plasmodium falciparum D10
Plasmodium falciparum [7] = test: Resistance index, ratio of IC50 for […] to IC50 for chloroquinone-[…] Plasmodium falciparum K1; type: functional
Plasmodium falciparum [8] = test: Antiplasmodial activity chloroquinone-resistant Plasmodium falciparum K1 by parasite lactate dehydrogenase assay; type: functional, organism-based; summary of the method: as §2

COc1ccc(C(=O)/C=C/c2ccc(CN3CCCCC3)c(O)c2)cc1 gave a selectivity ratio [1] of 237, a pIC50 (CHO; Cricetulus griseus, CHO) of 3.71 and a pIC50 (Plasmodium falciparum [2]; Plasmodium falciparum, D10) of 6.08.

For O=C(/C=C/c1ccc(CN2CCCCC2)c(O)c1)c1ccccn1, the pIC50 (Plasmodium falciparum [2]; Plasmodium falciparum, D10) was 5.86.

O=C(/C=C/c1ccc(O)c(CN2CCCCC2)c1)c1ccc(C(F)(F)F)cc1 showed a pIC50 (Plasmodium falciparum [3]) of 6.70, a selectivity ratio [1] of 49 and a pIC50 (CHO; Cricetulus griseus, CHO) of 5.09. It also gave a pIC50 (Plasmodium falciparum [2]; Plasmodium falciparum, D10) of 6.77.

NC(=O)c1ccc(CCCc2ccccc2)cc1 showed a pIC50 (Plasmodium falciparum [4]; Plasmodium falciparum, NF54) of under 5.40.

With CC(=O)CCc1ccc(CN2CCCCC2)c(O)c1 the pIC50 (Plasmodium falciparum [4]; Plasmodium falciparum, NF54) was 5.77.

COc1ccc(C(=O)/C=C/c2ccc(O)c(CN(C)C)c2)cc1 gave a pIC50 (Plasmodium falciparum [2]; Plasmodium falciparum, D10) of under 5.52.

For O=C(CCc1ccc(CN2CCCCC2)c(O)c1)c1cccs1, the pIC50 (Plasmodium falciparum [3]) was 6.57, the selectivity ratio [1] was 895 and the pIC50 (CHO; Cricetulus griseus, CHO) was 3.77. The pIC50 (Plasmodium falciparum [2]; Plasmodium falciparum, D10) was 6.72.

Compound CCN1CCN(Cc2ccc(CCCc3ccccc3)cc2O)CC1 has a pIC50 (Plasmodium falciparum [4]; Plasmodium falciparum, NF54) of 6.39.

With CC(C)Nc1ccc(CCCc2cccc(O)c2)cc1 the pIC50 (Plasmodium falciparum [4]; Plasmodium falciparum, NF54) was under 5.52.

In the case of COc1ccc(C(=O)/C=C/c2cccc(O)c2)cc1, the pIC50 (Plasmodium falciparum [2]; Plasmodium falciparum, D10) was 4.95.

For O=C(/C=C/c1ccc(CN2CCCCC2)c(O)c1)c1cccs1, the pIC50 (Plasmodium falciparum [2]; Plasmodium falciparum, D10) was 5.56.

Work on Oc1cc(CCCc2ccccc2)ccc1CN1CCOCC1 yielded a pIC50 (Plasmodium falciparum [4]; Plasmodium falciparum, NF54) of 6.12.

CN1CCN(Cc2ccc(CCCc3ccccc3)cc2O)CC1 showed a pIC50 (Plasmodium falciparum [4]; Plasmodium falciparum, NF54) of 6.10.

COc1ccc(C(=O)/C=C/c2ccc(O)c(CN3CCN(C)CC3)c2)cc1 showed a pIC50 (Plasmodium falciparum [2]; Plasmodium falciparum, D10) of 5.42.

Work on Oc1ccc(CCCc2ccccc2)cc1CN1CCCCC1 yielded a pIC50 (Plasmodium falciparum [4]; Plasmodium falciparum, NF54) of 7.22.

For CCN1CCN(Cc2ccc(/C=C/C(=O)c3ccc(OC)cc3)cc2O)CC1, the pIC50 (Plasmodium falciparum [2]; Plasmodium falciparum, D10) was 5.56.

Work on O=C(/C=C/c1cccc(O)c1)c1ccccc1 [3-HYDROXY CHALCONE] yielded a pIC50 (Plasmodium falciparum [2]; Plasmodium falciparum, D10) of 4.80.

In the case of COc1ccc(CCCc2cccc(O)c2)cc1, the pIC50 (Plasmodium falciparum [2]; Plasmodium falciparum, D10) was under 4.52.

In the case of Cl.Oc1cc(CCCc2ccc(F)cc2)ccc1CN1CCCCC1, the “Ratio IC50” value (Plasmodium falciparum [5]) was 0.79, the pIC50 (Plasmodium falciparum [3]) was 7.70 and the selectivity ratio [1] was 5830. The pIC50 (CHO; Cricetulus griseus, CHO) was 3.79 and the pIC50 (Plasmodium falciparum [2]) was 7.52.

In the case of Oc1ccccc1CN1CCCCC1, the pIC50 (Plasmodium falciparum [4]; Plasmodium falciparum, NF54) was under 5.30.

With COc1ccc(CCCc2ccc(CN3CCCCC3)c(O)c2)cc1.Cl the “Ratio IC50” value (Plasmodium falciparum [5]) was 1, the pIC50 (Plasmodium falciparum [3]) was 7.15 and the “Ratio IC50” value [1] was 3063. For the same compound, the pIC50 (CHO; cho) was 3.67 and the pIC50 (Plasmodium falciparum [2]) was 7.15.

With Oc1cc(CCCc2ccc(CCCc3ccc(CN4CCCCC4)c(O)c3)cc2)ccc1CN1CCCCC1 the pIC50 (Plasmodium falciparum [4]; Plasmodium falciparum, NF54) was 7.22.

For CCc1ccc(C(=O)/C=C/c2ccc(CN3CCCCC3)c(O)c2)cc1, the selectivity ratio [6] was 47, the pIC50 (Plasmodium falciparum [3]) was 6.68 and the pIC50 (CHO; Cricetulus griseus, CHO) was 5.18. For the same compound, the pIC50 (Plasmodium falciparum [2]; Plasmodium falciparum, D10) was 6.85.

Work on O=C(CCc1ccc(CN2CCCCC2)c(O)c1)c1ccc[nH]1 yielded a pIC50 (Plasmodium falciparum [2]; Plasmodium falciparum, D10) of under 5.52.

Compound CCc1ccc(CCCc2ccc(CN3CCCCC3)c(O)c2)cc1 [listing 1 of 2 here] has a pIC50 (Plasmodium falciparum [4]) of 7.22.

With c1ccc(CN2CCCCC2)cc1 the pIC50 (Plasmodium falciparum [4]; Plasmodium falciparum, NF54) was under 5.30.

In the case of CCc1ccc(CN2CCCCC2)c(O)c1, the pIC50 (Plasmodium falciparum [4]; Plasmodium falciparum, NF54) was 5.98.

In the case of Oc1cc(CCCc2cccs2)ccc1CN1CCCCC1, the “Ratio IC50” value (Plasmodium falciparum [7]) was 0.48, the pIC50 (Plasmodium falciparum [8]) was 7.70 and the pIC50 (Plasmodium falciparum [4]; Plasmodium falciparum, NF54) was 7.30.

CN(C)Cc1ccc(CCCc2ccccc2)cc1O showed a pIC50 (Plasmodium falciparum [4]; Plasmodium falciparum, NF54) of 7.05.

Work on COc1ccc(C(=O)/C=C/c2ccc(CN(C)C)c(O)c2)cc1 yielded a pIC50 (Plasmodium falciparum [2]; Plasmodium falciparum, D10) of 5.60.

For COc1ccc(CCCc2ccc(CN3CCCCC3)c(O)c2)cc1, the “Ratio IC50” value [1] was 332, the pIC50 (CHO; cho) was 4.16 and the pIC50 (Plasmodium falciparum [2]) was 6.68.

Work on Cc1ccc(S(=O)(=O)Oc2cc(CCCc3ccc(F)cc3)ccc2CN2CCCCC2)cc1 yielded a pIC50 (Plasmodium falciparum [4]; Plasmodium falciparum, NF54) of under 5.70.

Compound Oc1cc(CCCc2ccccc2)ccc1CN1CCNCC1 has a pIC50 (Plasmodium falciparum [4]; Plasmodium falciparum, NF54) of 5.55.

Oc1cc(CCCc2ccccc2)ccc1CN1CCCCC1 gave a pIC50 (Plasmodium falciparum [4]; Plasmodium falciparum, NF54) of 6.85.

In the case of COc1ccc(CCCc2cc(O)c(CN3CCCCC3)cc2CN2CCCCC2)cc1, the “Ratio IC50” value (Plasmodium falciparum [5]) was 1.47, the pIC50 (Plasmodium falciparum [3]) was 7.10 and the selectivity ratio [1] was 3510. The pIC50 (CHO; Cricetulus griseus, CHO) was 3.70 and the pIC50 (Plasmodium falciparum [2]; Plasmodium falciparum, D10) was 7.22.

For Oc1ccc(CCCc2ccc(C(F)(F)F)cc2)cc1CN1CCCCC1 [listing 1 of 2 here], the pIC50 (Plasmodium falciparum [4]; Plasmodium falciparum, NF54) was 6.55.

In the case of Oc1cc(CCCc2ccc(-c3ccccc3)cc2)ccc1CN1CCCCC1, the pIC50 (Plasmodium falciparum [4]; Plasmodium falciparum, NF54) was 7.10.

For COc1ccc(C(=O)/C=C/c2ccc(CN3CCCC3)c(O)c2)cc1, the pIC50 (Plasmodium falciparum [2]; Plasmodium falciparum, D10) was 5.24.

In the case of O=C(/C=C/c1ccc(CN2CCCCC2)c(O)c1)c1ccc[nH]1, the pIC50 (Plasmodium falciparum [2]; Plasmodium falciparum, D10) was 5.62.

O=C(/C=C/c1ccc(CN2CCCC2)c(O)c1)c1ccccc1 showed a pIC50 (Plasmodium falciparum [2]; Plasmodium falciparum, D10) of 5.18.

For COc1ccc(C(=O)/C=C/c2cc(CN3CCCCC3)c(O)c(OC)c2)cc1, the pIC50 (Plasmodium falciparum [2]; Plasmodium falciparum, D10) was 5.55.

In the case of Oc1cc(CCCc2ccc(F)cc2)ccc1CN1CCCCC1, the pIC50 (Plasmodium falciparum [2]) was 7.15.

In the case of Oc1cc(CCCc2ccccc2)ccc1CN1CCCC1, the pIC50 (Plasmodium falciparum [4]; Plasmodium falciparum, NF54) was 7.40.

Compound O=C(/C=C/c1ccc(CN2CCCCC2)c(O)c1)c1ccc(F)cc1 has a pIC50 (Plasmodium falciparum [3]) of 6.15, a selectivity ratio [1] of 796 and a pIC50 (CHO; Cricetulus griseus, CHO) of 4.11. It also gave a pIC50 (Plasmodium falciparum [2]; Plasmodium falciparum, D10) of 7.00.

With O=C(/C=C/c1ccc(CN2CCCCC2)c(O)c1)c1ccc(Br)cc1 the pIC50 (Plasmodium falciparum [3]) was 6.68, the selectivity ratio [1] was 50 and the pIC50 (CHO; Cricetulus griseus, CHO) was 5.14. The pIC50 (Plasmodium falciparum [2]; Plasmodium falciparum, D10) was 6.82.

Work on CC(C)Nc1ccc(CCCc2ccc(CN3CCCCC3)c(O)c2)cc1 yielded a pIC50 (Plasmodium falciparum [4]; Plasmodium falciparum, NF54) of 6.74.

Oc1cc(CCc2ccccc2)ccc1CN1CCCCC1 gave a pIC50 (Plasmodium falciparum [4]; Plasmodium falciparum, NF54) of 6.92.

Compound Oc1cc(CCCc2ccc3ccccc3c2)ccc1CN1CCCCC1 has a pIC50 (Plasmodium falciparum [4]; Plasmodium falciparum, NF54) of 7.40.

With CCc1ccc(CCCc2ccc(CN3CCCCC3)c(O)c2)cc1 [listing 2 of 2 here] the selectivity ratio [6] was 138, the pIC50 (Plasmodium falciparum [4]) was 6.74 and the pIC50 (CHO; Cricetulus griseus, CHO) was 4.60.

For Cl.Oc1cc(CCCc2ccccc2)ccc1CN1CCCCC1, the “Ratio IC50” value (Plasmodium falciparum [5]) was 1.35, the pIC50 (Plasmodium falciparum [3]) was 7.52 and the selectivity ratio [1] was 7030. The pIC50 (CHO; Cricetulus griseus, CHO) was 3.79 and the pIC50 (Plasmodium falciparum [2]; Plasmodium falciparum, D10) was 7.70.

Work on COc1ccc(C(=O)/C=C/c2ccc(CN3CCOCC3)c(O)c2)cc1 yielded a pIC50 (Plasmodium falciparum [2]; Plasmodium falciparum, D10) of 5.31.

O=C(CCc1ccc(CN2CCCCC2)c(O)c1)c1ccc(F)cc1 gave a pIC50 (Plasmodium falciparum [4]; Plasmodium falciparum, NF54) of 6.59.

Work on CC[C@H]1CN2CCc3cc(OC)c(OC)cc3[C@@H]2C[C@@H]1C[C@H]1NCCc2cc(OC)c(OC)cc21 [EMETINE] yielded a pIC50 (CHO; Cricetulus griseus, CHO) of 7.52.

For Oc1ccc(CCCc2ccc(C(F)(F)F)cc2)cc1CN1CCCCC1 [listing 2 of 2 here], the “Ratio IC50” value (Plasmodium falciparum [5]) was 5.8, the pIC50 (Plasmodium falciparum [3]) was 7.52 and the pIC50 (Plasmodium falciparum [2]; Plasmodium falciparum, D10) was 8.00.

In the case of Cc1ccc(CCCc2ccc(CN3CCCCC3)c(O)c2)cc1, the “Ratio IC50” value (Plasmodium falciparum [5]) was 3.06, the pIC50 (Plasmodium falciparum [3]) was 6.57 and the selectivity ratio [1] was 56. It also gave a pIC50 (CHO; Cricetulus griseus, CHO) of 5.31 and a pIC50 (Plasmodium falciparum [2]; Plasmodium falciparum, D10) of 7.05.

For Cc1ccc(C(=O)/C=C/c2ccc(CN3CCCCC3)c(O)c2)cc1, the pIC50 (Plasmodium falciparum [2]; Plasmodium falciparum, D10) was under 5.52.
